# A selection: hits, their analogues and other compounds. The true share with any hit is near 2.3%.
# OXTR potentiator: potentiators of human oxytocin receptor | P30559 | actives 0.061% (n = 320,000) | activation, % at 3 µM | CHO-OTR cells, Fluo-8 calcium fluorescence, potentiator mode; 0% = oxytocin EC15, 100% = EC100;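 active = activation above that plate's cutoff, the mean activation of tested compounds plus 3 SD, cut at about 6.6% in these data, passing the limit was not always enough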;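 also: 100% uses oxytocin at 75 nM as the full agonist control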
# Target sequence (P30559 whole entry, looked up): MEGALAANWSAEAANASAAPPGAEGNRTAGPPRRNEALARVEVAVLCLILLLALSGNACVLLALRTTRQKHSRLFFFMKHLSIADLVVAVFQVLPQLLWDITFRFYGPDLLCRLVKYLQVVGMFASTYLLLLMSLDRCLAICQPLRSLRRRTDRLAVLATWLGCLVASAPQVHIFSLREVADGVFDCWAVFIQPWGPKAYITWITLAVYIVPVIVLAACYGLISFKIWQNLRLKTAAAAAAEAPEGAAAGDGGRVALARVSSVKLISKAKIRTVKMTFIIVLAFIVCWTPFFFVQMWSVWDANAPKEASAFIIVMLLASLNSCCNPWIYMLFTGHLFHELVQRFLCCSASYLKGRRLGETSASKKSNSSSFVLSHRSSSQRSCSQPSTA
#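 Dosing: Single dose, 3.0 µM nominal final compound concentration | Material: Human OTR in CHO cells | Technique: Kinetic Fluo-8 calcium fluorescence | Benchmarks: EC15 oxytocin alone as 0%, 75 nM oxytocin as 100% | Probe or stimulus: Oxytocin at about EC15, sub-maximal agonist stimulus | Incubation: Compound 6 min at room temperature before oxytocin, 100 s read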
# TAAR1 agonist: agonists of human TAAR1; actives 0.99% (n = 360,000); Q96RJ0; CHO RD-HGA16 TAAR1, Fluo-8 calcium fluorescence; vehicle wells 0%, saturating PEA agonist 100%; AID 624467; activation, % at 3 µM;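 active = activation above the mean activation of all test compounds in the run plus 3 SD, cut at about 38% in these data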
#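 Assay system – CHO-derived RD-HGA16 cells with stable Gα16 and human TAAR1 · Compound dosing – one-point dosing at 3 µM (nominal) · Incubation – 17-24 h seeding, 75 min 37 °C dye, 30 min RT · Measured by – kinetic Fluo-8 calcium fluorescence · Control set – DMSO vehicle as 0%, PEA at EC100 as 100% · Repeats – single well for each compound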
# TAAR1 antag: human TAAR1 antagonism. CHO RD-HGA16 TAAR1, Fluo-8 calcium fluorescence, antagonist. inhibition, % at 3 µM. actives 1.5% (n = 360,000). AID 624466;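 active = inhibition above a per-plate cutoff, the mean inhibition of test compounds on that plate plus 3 SD, cut at about 49% in these data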;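 also: 0% = DMSO plus EC80 beta-PEA response and 100% = DMSO alone without agonist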
#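 System: CHO RD-HGA16 cells bearing hTAAR1. Reagent: EC80 β-phenethylamine stimulus. Schedule: seeding 17-24 h prior, 75-min 37 °C, 30-min RT dye loading. Signal: Fluo-8 intracellular calcium dye fluorescence, real-time kinetic reads. Read-out: % inhibition from peak post-agonist over basal fluorescence ratio. Benchmarks: vehicle wells and EC80 agonist wells. Replicates: n of 1.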
# V1R ag counter: counter-screen for oxytocin receptor agonists: human V1a receptor agonists. CHO-V1R cells, Fluo-8 calcium fluorescence, agonist mode; 0% DMSO, 100% 3 nM vasopressin. AID 2797. actives 0.25% (n = 320,000). P37288. activation, % at 3 µM;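 active = activation above the mean activation of all tested compounds plus 3 SD, per screening run, cut at about 20% in these data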;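 also: signal is peak over basal fluorescence ratio across a 100 second FLIPR read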
# OXTR agonist: agonists of human oxytocin receptor. activation, % at 3 µM. AID 2435. CHO-OTR cells, Fluo-8 calcium fluorescence; normalized: DMSO 0%, oxytocin 100%. P30559. actives 0.32% (n = 320,000);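 active = activation above the mean of all tested compounds plus 3 SD, cutoff set per screening run, cut at about 20% in these data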;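 also: peak over basal fluorescence ratio from a 100 s FLIPR kinetic read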
# nonsel antag count: nonselective antagonism, TAAR1 counter-screen; shares compounds with TAAR1 antag; counterscreen cell line, calcium fluorescence, antagonist mode; inhibition, % at 3 µM; actives 77% (n = 2,400); in the data active = inhibition above about 22%;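 also: CHO-Ga16 host cells stimulated with ATP at an EC80 level; 0% = agonist EC80 plus vehicle and 100% = vehicle without agonist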
# TAAR1 antag conf: human TAAR1 antagonism, confirmed. inhibition, % at 3 µM. shares compounds with TAAR1 antag. TAAR1-expressing cells, fluorescence antagonist read-out. actives 40% (n = 2,400); in the data active = inhibition above about 49%;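 also: CHO-Ga16 host cells challenged with agonist PEA near its EC80; 0% = agonist at EC80 plus vehicle and 100% = vehicle with no agonist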
# Ga16 nonsel ag: counter-screen for TAAR1 antagonists: nonselective Ga16 agonists. shares compounds with TAAR1 antag. Ga16-expressing cells, calcium fluorescence, agonist counterscreen. activation, % at 3 µM. actives 18% (n = 2,400). AID 651953; in the data active = activation above about 12%;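 also: 0% = vehicle wells and 100% = saturating stimulus response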
# TAAR1 ag count: TAAR1 agonism, antagonist counter-screen; hTAAR1 cell line, fluorescence activation, agonist mode; shares compounds with TAAR1 antag; actives 2% (n = 2,400); activation, % at 3 µM; in the data active = activation above about 37%;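 also: CHO cells stably expressing TAAR1 with calcium dye readout; 0% = DMSO vehicle and 100% = full agonist response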
# Active calls of the source: *; . = no result shown; ! = not active in a repeat.
SMILES,OXTR potentiator,TAAR1 agonist,TAAR1 antag,V1R ag counter,OXTR agonist,nonsel antag count,TAAR1 antag conf,Ga16 nonsel ag,TAAR1 ag count
Cc1ccccc1C(=O)N[C@H](C(=O)N1CCC[C@H]1C(=O)NCCc1ccccc1Cl)C1CCCCC1,.,16,24,.,.,.,.,.,.
N=c1n(Cc2ccccc2)c2ccccc2n1CC(O)COc1ccccc1 (centres undefined),-5,13,-4,7,9,.,.,.,.
COc1cc(C#Cc2c(-c3cncn3C)n(C)c3ccc(-c4cnc(OC)nc4)cc23)cc(OC)c1,-5,8,73*,-1,1,35*,52*,5,0
O=C(O)c1cc2nc(-c3cccs3)cc(C(F)(F)F)n2n1,-10,7,0,0,1,.,.,.,.
Cc1cc(C)nc(NS(=O)(=O)c2ccc(NC(=O)c3cc(-c4ccccc4)nc4ccccc34)cc2)n1,-2,5,6,1,0,.,.,.,.
O=C(OCC(=O)N1CCOCC1)c1ccc(F)cc1Cl,-4,-1,10,0,1,.,.,.,.
O=C(C1CCN(S(=O)(=O)c2cccc3cccnc23)CC1)N1CCn2c1nc1ccccc12,-8,9,60*,2,-1,28*,44,8,7
Cc1ccc2cc(C#N)c(N3CCN(C(=O)c4ccccc4)CC3)nc2c1,-2,8,71*,2,-1,34*,39,8,3
CN(C(=O)c1sc2nc(N3CCOCC3)c3c(c2c1N)CCCC3)c1ccccc1,1,8,59*,1,6,19,35,8,12
Cc1cc(C)nc(N2CCCC(C(=O)Nc3ccc(F)cc3)C2)n1 (centres undefined),0,-1,-7,-1,-1,.,.,.,.
COc1ccc(N/C(N)=N/c2nc(C)cc(=O)[nH]2)cc1,1,-1,-3,0,0,.,.,.,.
CCOc1ccccc1NC(=O)c1cc(-c2cc(OC)c(OC)c(OC)c2)nc2ccccc12,-6,6,59*,1,-1,29*,51*,4,2
C=CC[C@@H](CC(=O)N[C@@H](CO)Cc1ccccc1)C(=O)NC[C@H](OC(=O)[C@@H](CC=C)Cc1ccc(F)cc1)c1ccccc1,-5,20,63*,1,2,32*,54*,10,11
Fc1cc(Br)ccc1COc1ccc(-c2nnco2)cc1,-7,2,-27,2,-1,.,.,.,.
CC(C)c1ccc(C(=O)OCC(=O)NC2CCCC2)cc1,-9,1,8,3,1,.,.,.,.
CC1(C)OCC(N)(CO)CO1,.,1,8,.,.,.,.,.,.
COc1cc(/C=C2\SC(=S)N(CCCCC(=O)O)C2=O)ccc1OS(=O)(=O)c1ccc(C)cc1,-10,12,65*,2,0,50*,50*,12*,7
O=C1CCCCC1C(Nc1ccc(Cl)cc1)c1ccccc1 (centres undefined),-8,11,68*,-1,-2,13,45,7,10
COc1cccc(C(C(=O)NC2CCCC2)N(CC2CCCO2)C(=O)Cc2cccs2)c1 (centres undefined),3,2,1,-1,-1,.,.,.,.
COc1ccc(CC(=O)Nc2cccc(-c3nnc(-c4ccc(C)cc4)o3)c2)cc1OC,-9,24,82*,6,6,53*,69*,17*,15
O=C(Nc1nc(-c2ccc(S(=O)(=O)N3CCOCC3)cc2)cs1)c1ccccc1,-16,13,59*!,5,10,28*,50*,11,6
CC(=O)c1ccc(S(=O)(=O)N2CCN(c3ccccc3F)CC2)cc1,-6,3,-11,8,6,.,.,.,.

# Screens from PubChem BioAssay.
